Assay results as given in ChEMBL document CHEMBL1148367, “Novel azapeptide inhibitors of hepatitis C virus serine protease” (J Med Chem, 2004).
*1 amine or outer side, *2 acyl side, *3 side chain or, on linkers, in order; H or OH if unused. Where a SMILES comes first, the peptide text is derived from it. [ ]: non-standard residue; d: D form. The star is where a group is joined. NH(1S-phenylpropyl) = CC[C@H](N*)c1ccccc1; NH(1R-phenylethyl) = C[C@@H](N*)c1ccccc1; NH(1S-phenylethyl) = C[C@H](N*)c1ccccc1; X8 = O=C(N(CC(F)(F)F)N[*:1])[*:2]; Hyp = O=C(O)[C@@H]1C[C@@H](O)CN1; NHPiperonyl = c1cc2c(cc1CN*)OCO2; X12 = CCCN(N*)C(=O)NN(C)c1ccccc1; X5 = CC(C)CCN(N[*:1])C(=O)[*:2]; azaNva = CCCN(N[*:1])C(=O)[*:2]; AzaAla = CN(N[*:1])C(=O)[*:2]; X10 = CCCN(N*)C(=O)CCc1ccccc1; X3 = C[C@H](N*)c1cccc2ccccc12; X9 = CCCCCN(N[*:1])C(=O)[*:2]; NMe(benzyl) = CN(Cc1ccccc1)*; X6 = CCCN(N*)C(=S)NCc1ccccc1; X7 = CCCN(N*)C(=O)OCc1ccccc1; X1 = c1ccc2c(c1)CC[C@@H]2N*; X4 = C[C@H](N*)c1ccc(Br)cc1; X14 = C[C@H](N*)c1nnn[nH]1; X11 = C[C@H](N*)C1CCCCC1; X13 = c1ccc2c(c1)CCN2*; NHBn = c1ccc(CN*)cc1; X2 = CCCN(N*)C(N)=O; Bn = c1ccc(C*)cc1

Molecular target: T1, NS3 (Hepatitis C virus, UniProt A3EZJ3)
T1 sequence (A3EZJ3 whole entry): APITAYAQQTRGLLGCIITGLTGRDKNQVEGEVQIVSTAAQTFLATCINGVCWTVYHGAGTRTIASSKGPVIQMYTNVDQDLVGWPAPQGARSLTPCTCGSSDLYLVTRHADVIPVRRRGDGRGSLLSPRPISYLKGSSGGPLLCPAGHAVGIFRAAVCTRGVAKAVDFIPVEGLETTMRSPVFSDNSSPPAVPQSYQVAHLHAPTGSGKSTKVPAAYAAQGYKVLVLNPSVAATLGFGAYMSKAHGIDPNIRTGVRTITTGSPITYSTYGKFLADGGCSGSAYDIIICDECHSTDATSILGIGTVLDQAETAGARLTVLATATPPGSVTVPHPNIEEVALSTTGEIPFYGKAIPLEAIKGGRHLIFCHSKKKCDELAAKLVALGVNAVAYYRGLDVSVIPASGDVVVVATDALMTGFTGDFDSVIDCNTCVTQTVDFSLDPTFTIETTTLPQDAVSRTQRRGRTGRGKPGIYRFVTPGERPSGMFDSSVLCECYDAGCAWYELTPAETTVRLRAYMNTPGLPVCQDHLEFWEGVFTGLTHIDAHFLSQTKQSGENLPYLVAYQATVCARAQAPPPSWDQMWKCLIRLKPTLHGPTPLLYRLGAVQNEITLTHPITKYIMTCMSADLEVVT
Experiment: Inhibitory concentration against Hepatitis C virus NS3 serine protease
Design: species or system Hepacivirus hominis
Procedure, shortened: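 HCV NS3 serine protease IC50 from the group's in-house protease assay, run as previously described. Each reported value is the mean of at least four determinations.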

Ac-DDIVPC-OH was tested. Which IC50 did it give?
The IC50 was 43000 nM.

Molecular target: T1, NS3
Experiment: Inhibitory concentration against Hepatitis C virus serine protease
Design: species or system Hepacivirus hominis

Which IC50 does the source give for `CCC[C@@H](NC(=O)[C@@H]1C[C@@H](OCc2ccccc2)CN1C(=O)[C@@H](NC(=O)[C@@H](NC(=O)[C@@H](CCC(=O)O)NC(=O)[C@H](CC(=O)O)NC(C)=O)[C@@H](C)CC)C(C)C)C(=O)O` here?
Its IC50 is 34000 nM.

With `CC[C@H](C)[C@H](NC(=O)[C@@H](CCC(=O)O)NC(=O)[C@H](CC(=O)O)NC(C)=O)C(=O)N[C@H](C(=O)N1C[C@H](OCc2ccccc2)C[C@H]1C(=O)NN(CC(C)C)C(=O)N[C@@H](C)c1ccccc1)C(C)C` as the compound, how does the IC50 read?
The IC50 was 2400 nM.

Which IC50 does the source give for `CCC(CC)N(NC(=O)[C@@H]1C[C@@H](OCc2ccccc2)CN1C(=O)[C@@H](NC(=O)[C@@H](NC(=O)[C@@H](CCC(=O)O)NC(=O)[C@H](CC(=O)O)NC(C)=O)[C@@H](C)CC)C(C)C)C(=O)N[C@@H](C)c1ccccc1` here?
The IC50 was 4100 nM.

`CCCCN(NC(=O)[C@@H]1C[C@@H](OCc2ccccc2)CN1C(=O)[C@@H](NC(=O)[C@@H](NC(=O)[C@@H](CCC(=O)O)NC(=O)[C@H](CC(=O)O)NC(C)=O)[C@@H](C)CC)C(C)C)C(=O)N[C@@H](C)c1ccccc1` was tested. Which IC50 did it give?
The IC50 was 99 nM.

How did the IC50 turn out when `CC[C@H](C)[C@H](NC(=O)[C@@H](CCC(=O)O)NC(=O)[C@H](CC(=O)O)NC(C)=O)C(=O)N[C@H](C(=O)N1C[C@H](OCc2ccccc2)C[C@H]1C(=O)NN(CC)C(=O)N[C@@H](C)c1ccccc1)C(C)C` was run?
The IC50 was 85 nM.

For `CCC[C@H](NC(=O)[C@@H]1C[C@@H](OCc2ccccc2)CN1C(=O)[C@@H](NC(=O)[C@@H](NC(=O)[C@@H](CCC(=O)O)NC(=O)[C@H](CC(=O)O)NC(C)=O)[C@@H](C)CC)C(C)C)C(N)=O`, which IC50 is on record?
The IC50 was 26000 nM.

How did the IC50 turn out when `CCC[C@H](NC(=O)[C@@H]1C[C@@H](OCc2ccccc2)CN1C(=O)[C@@H](NC(=O)[C@@H](NC(=O)[C@@H](CCC(=O)O)NC(=O)[C@H](CC(=O)O)NC(C)=O)[C@@H](C)CC)C(C)C)C(=O)O` was run?
Its IC50 is 600 nM.

For `CCCN(NC(=O)[C@@H]1C[C@@H](OCc2ccccc2)CN1C(=O)[C@@H](NC(=O)[C@@H](NC(=O)[C@@H](CCC(=O)O)NC(=O)[C@H](CC(=O)O)NC(C)=O)[C@@H](C)CC)C(C)C)C(N)=O` (Ac-D[dE]IV[Hyp](Bn)-X2), which IC50 is on record?
The IC50 was 17500 nM.

With `CCCN(NC(=O)[C@@H]1C[C@@H](OCc2ccccc2)CN1C(=O)[C@@H](NC(=O)[C@@H](NC(=O)[C@@H](CCC(=O)O)NC(=O)[C@H](CC(=O)O)NC(C)=O)[C@@H](C)CC)C(C)C)C(=S)NCc1ccccc1` (Ac-D[dE]IV[Hyp](Bn)-X6) as the compound, how does the IC50 read?
The IC50 was 4200 nM.

Which IC50 does the source give for `CCCN(NC(=O)[C@@H]1C[C@@H](OCc2ccccc2)CN1C(=O)[C@@H](NC(=O)[C@@H](NC(=O)[C@@H](CCC(=O)O)NC(=O)[C@H](CC(=O)O)NC(C)=O)[C@@H](C)CC)C(C)C)C(=O)OCc1ccccc1` (Ac-D[dE]IV[Hyp](Bn)-X7) here?
The IC50 was 800 nM.

How did the IC50 turn out when `CCCN(NC(=O)[C@@H]1C[C@@H](OCc2ccccc2)CN1C(=O)[C@@H](NC(=O)[C@@H](NC(=O)[C@@H](CCC(=O)O)NC(=O)[C@H](CC(=O)O)NC(C)=O)[C@@H](C)CC)C(C)C)C(=O)CCc1ccccc1` (Ac-D[dE]IV[Hyp](Bn)-X10) was run?
Its IC50 is 710 nM.

How did the IC50 turn out when `CCCN(NC(=O)[C@@H]1C[C@@H](OCc2ccccc2)CN1C(=O)[C@@H](NC(=O)[C@@H](NC(=O)[C@@H](CCC(=O)O)NC(=O)[C@H](CC(=O)O)NC(C)=O)[C@@H](C)CC)C(C)C)C(=O)NN(C)c1ccccc1` (Ac-D[dE]IV[Hyp](Bn)-X12) was run?
Its IC50 is 480 nM.

How did the IC50 turn out when `CC[C@H](C)[C@H](NC(=O)[C@@H](CCC(=O)O)NC(=O)[C@H](CC(=O)O)NC(C)=O)C(=O)N[C@H](C(=O)N1C[C@H](OCc2ccccc2)C[C@H]1C(=O)NN(C)C(=O)N[C@@H](C)c1ccccc1)C(C)C` (Ac-D[dE]IV[Hyp](Bn)[AzaAla]-{NH(1S-phenylethyl)}) was run?
Its IC50 is 430 nM.

`CC[C@H](C)[C@H](NC(=O)[C@@H](CCC(=O)O)NC(=O)[C@H](CC(=O)O)NC(C)=O)C(=O)N[C@H](C(=O)N1C[C@H](OCc2ccccc2)C[C@H]1C(=O)NN(CCC(C)C)C(=O)N[C@@H](C)c1ccccc1)C(C)C` (Ac-D[dE]IV[Hyp](Bn)[X5]-{NH(1S-phenylethyl)}) was tested. Which IC50 did it give?
Its IC50 is 5700 nM.

For `CC[C@H](C)[C@H](NC(=O)[C@@H](CCC(=O)O)NC(=O)[C@H](CC(=O)O)NC(C)=O)C(=O)N[C@H](C(=O)N1C[C@H](OCc2ccccc2)C[C@H]1C(=O)NN(CC(F)(F)F)C(=O)N[C@@H](C)c1ccccc1)C(C)C` (Ac-D[dE]IV[Hyp](Bn)[X8]-{NH(1S-phenylethyl)}), which IC50 is on record?
The IC50 was 340 nM.

`CCCCCN(NC(=O)[C@@H]1C[C@@H](OCc2ccccc2)CN1C(=O)[C@@H](NC(=O)[C@@H](NC(=O)[C@@H](CCC(=O)O)NC(=O)[C@H](CC(=O)O)NC(C)=O)[C@@H](C)CC)C(C)C)C(=O)N[C@@H](C)c1ccccc1` (Ac-D[dE]IV[Hyp](Bn)[X9]-{NH(1S-phenylethyl)}) was tested. Which IC50 did it give?
The IC50 was 490 nM.

With `CCCN(NC(=O)[C@@H]1C[C@@H](OCc2ccccc2)CN1C(=O)[C@@H](NC(=O)[C@@H](NC(=O)[C@@H](CCC(=O)O)NC(=O)[C@H](CC(=O)O)NC(C)=O)[C@@H](C)CC)C(C)C)C(=O)NCc1ccccc1` (Ac-D[dE]IV[Hyp](Bn)[azaNva]-NHBn) as the compound, how does the IC50 read?
The IC50 was 590 nM.

For `CCCN(NC(=O)[C@@H]1C[C@@H](OCc2ccccc2)CN1C(=O)[C@@H](NC(=O)[C@@H](NC(=O)[C@@H](CCC(=O)O)NC(=O)[C@H](CC(=O)O)NC(C)=O)[C@@H](C)CC)C(C)C)C(=O)NCc1ccc2c(c1)OCO2` (Ac-D[dE]IV[Hyp](Bn)[azaNva]-NHPiperonyl), which IC50 is on record?
Its IC50 is 500 nM.

`CCCN(NC(=O)[C@@H]1C[C@@H](OCc2ccccc2)CN1C(=O)[C@@H](NC(=O)[C@@H](NC(=O)[C@@H](CCC(=O)O)NC(=O)[C@H](CC(=O)O)NC(C)=O)[C@@H](C)CC)C(C)C)C(=O)N[C@H]1CCc2ccccc21` (Ac-D[dE]IV[Hyp](Bn)[azaNva]-X1) was tested. Which IC50 did it give?
Its IC50 is 100 nM.

With `CCCN(NC(=O)[C@@H]1C[C@@H](OCc2ccccc2)CN1C(=O)[C@@H](NC(=O)[C@@H](NC(=O)[C@@H](CCC(=O)O)NC(=O)[C@H](CC(=O)O)NC(C)=O)[C@@H](C)CC)C(C)C)C(=O)N[C@@H](C)c1cccc2ccccc12` (Ac-D[dE]IV[Hyp](Bn)[azaNva]-X3) as the compound, how does the IC50 read?
Its IC50 is 490 nM.

Which IC50 does the source give for `CCCN(NC(=O)[C@@H]1C[C@@H](OCc2ccccc2)CN1C(=O)[C@@H](NC(=O)[C@@H](NC(=O)[C@@H](CCC(=O)O)NC(=O)[C@H](CC(=O)O)NC(C)=O)[C@@H](C)CC)C(C)C)C(=O)N[C@@H](C)c1ccc(Br)cc1` (Ac-D[dE]IV[Hyp](Bn)[azaNva]-X4) here?
The IC50 was 72 nM.

`CCCN(NC(=O)[C@@H]1C[C@@H](OCc2ccccc2)CN1C(=O)[C@@H](NC(=O)[C@@H](NC(=O)[C@@H](CCC(=O)O)NC(=O)[C@H](CC(=O)O)NC(C)=O)[C@@H](C)CC)C(C)C)C(=O)N[C@@H](C)C1CCCCC1` (Ac-D[dE]IV[Hyp](Bn)[azaNva]-X11) was tested. Which IC50 did it give?
The IC50 was 420 nM.

`CCCN(NC(=O)[C@@H]1C[C@@H](OCc2ccccc2)CN1C(=O)[C@@H](NC(=O)[C@@H](NC(=O)[C@@H](CCC(=O)O)NC(=O)[C@H](CC(=O)O)NC(C)=O)[C@@H](C)CC)C(C)C)C(=O)N1CCc2ccccc21` (Ac-D[dE]IV[Hyp](Bn)[azaNva]-X13) was tested. Which IC50 did it give?
Its IC50 is 4400 nM.

How did the IC50 turn out when `CCCN(NC(=O)[C@@H]1C[C@@H](OCc2ccccc2)CN1C(=O)[C@@H](NC(=O)[C@@H](NC(=O)[C@@H](CCC(=O)O)NC(=O)[C@H](CC(=O)O)NC(C)=O)[C@@H](C)CC)C(C)C)C(=O)N[C@@H](C)c1nnn[nH]1` (Ac-D[dE]IV[Hyp](Bn)[azaNva]-X14) was run?
Its IC50 is 860 nM.

Which IC50 does the source give for `CCCN(NC(=O)[C@@H]1C[C@@H](OCc2ccccc2)CN1C(=O)[C@@H](NC(=O)[C@@H](NC(=O)[C@@H](CCC(=O)O)NC(=O)[C@H](CC(=O)O)NC(C)=O)[C@@H](C)CC)C(C)C)C(=O)N[C@H](C)c1ccccc1` (Ac-D[dE]IV[Hyp](Bn)[azaNva]-{NH(1R-phenylethyl)}) here?
Its IC50 is 4300 nM.

Which IC50 does the source give for `CCCN(NC(=O)[C@@H]1C[C@@H](OCc2ccccc2)CN1C(=O)[C@@H](NC(=O)[C@@H](NC(=O)[C@@H](CCC(=O)O)NC(=O)[C@H](CC(=O)O)NC(C)=O)[C@@H](C)CC)C(C)C)C(=O)N[C@@H](CC)c1ccccc1` (Ac-D[dE]IV[Hyp](Bn)[azaNva]-{NH(1S-phenylpropyl)}) here?
The IC50 was 440 nM.

How did the IC50 turn out when `CCCN(NC(=O)[C@@H]1C[C@@H](OCc2ccccc2)CN1C(=O)[C@@H](NC(=O)[C@@H](NC(=O)[C@@H](CCC(=O)O)NC(=O)[C@H](CC(=O)O)NC(C)=O)[C@@H](C)CC)C(C)C)C(=O)N(C)Cc1ccccc1` (Ac-D[dE]IV[Hyp](Bn)[azaNva]-{NMe(benzyl)}) was run?
The IC50 was 8400 nM.
